Test results reported in ChEMBL document CHEMBL3621120, “Discovery of ((4-(5-(Cyclopropylcarbamoyl)-2-methylphenylamino)-5-methylpyrrolo[1,2-f][1,2,4]triazine-6-carbonyl)(propyl)carbamoyloxy)methyl-2-(4-(phosphonooxy)phenyl)acetate (BMS-751324), a Clinical Prodrug of p38α MAP Kinase Inhibitor” (J Med Chem, 2015).

How the values were obtained:
Caco-2 = experiment: Drug level in apical side of human Caco2 cells incubated at 37 degC for 2 hrs; format: ADME, cell-based; settings: caco-2, 2 h
Summary of the method: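 Compounds loaded on apical side of Caco-2 monolayers and incubated at 37 °C for 2 h; prodrug, intermediate and parent measured on apical and basal sides.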

Cynomolgus monkey = experiment: Bioavailability in cynomolgus monkey assessed as plasma BMS-582949 level at 30 mg/kg, po dose equivalent to BMS-582949 after 24 hrs by LC/MS/MS method; format: ADME, organism-based, Macaca fascicularis; settings: in vivo
Summary of the method: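 Three overnight-fasted male cynomolgus monkeys (4.2-5.2 kg) given prodrug by oral gavage at 10 or 30 mg/kg, 5 mL/kg methocel suspension, one-week washout between doses. Femoral artery blood pre-dose and 0.25-24 h post-dose; plasma (centrifuged 4 °C) stored -20 °C and analysed by LC/MS/MS for parent.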

Rattus norvegicus [1] = experiment: Cmax in Sprague-Dawley rat assessed as plasma BMS-582949 level at 100 mg/kg, po dose equivalent to BMS-582949 after 24 hrs by LC/MS/MS method; format: ADME, organism-based; design: dose 100 mg/kg, route oral; settings: in vivo
Rattus norvegicus [2] = experiment: Bioavailability in Sprague-Dawley rat assessed as plasma BMS-582949 level at 100 mg/kg, po dose equivalent to BMS-582949 after 24 hrs by LC/MS/MS method; format: ADME, organism-based; settings: in vivo
Rattus norvegicus [3] = experiment: Inhibition of LPS-induced TNFalpha level in Lewis rat at 0.03 to 10 mg/kg, po dose equivalent to BMS-582949 dosed 1 hr before LPS challenge and measured 90 mins post LPS challenge by ELISA method; format: functional
Summary of the method: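 Male Lewis rats (200-250 g) dosed orally 1 h before IP injection of 10ug E. coli O111:B4 LPS in 1.0 mL sterile saline; prodrug as suspension in 0.75% Methocel, 0.1% Tween 80, parent in PEG 300, controls given vehicle. Blood taken 90 min after LPS; serum TNF measured by ELISA; ED50 expressed as parent equivalent.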

Rattus norvegicus [4] = experiment: Bioavailability in Sprague-Dawley rat assessed as plasma BMS-582949 level at 1 mg/kg, po dose equivalent to BMS-582949 after 24 hrs by LC/MS/MS method; format: ADME, organism-based; settings: in vivo
Liver carboxylesterase = target: T1, Liver carboxylesterase (Sus scrofa, UniProt Q29550); experiment: Stability assessed as porcine liver esterase-mediated drug degradation by measuring compound remaining level in pH 7.4 potassium phosphate buffer at 10 uM incubated for 0.25 hrs by LC/MS/MS; format: ADME, tissue-based; settings: pig, read-out: Stability
T1 sequence (Q29550 whole entry): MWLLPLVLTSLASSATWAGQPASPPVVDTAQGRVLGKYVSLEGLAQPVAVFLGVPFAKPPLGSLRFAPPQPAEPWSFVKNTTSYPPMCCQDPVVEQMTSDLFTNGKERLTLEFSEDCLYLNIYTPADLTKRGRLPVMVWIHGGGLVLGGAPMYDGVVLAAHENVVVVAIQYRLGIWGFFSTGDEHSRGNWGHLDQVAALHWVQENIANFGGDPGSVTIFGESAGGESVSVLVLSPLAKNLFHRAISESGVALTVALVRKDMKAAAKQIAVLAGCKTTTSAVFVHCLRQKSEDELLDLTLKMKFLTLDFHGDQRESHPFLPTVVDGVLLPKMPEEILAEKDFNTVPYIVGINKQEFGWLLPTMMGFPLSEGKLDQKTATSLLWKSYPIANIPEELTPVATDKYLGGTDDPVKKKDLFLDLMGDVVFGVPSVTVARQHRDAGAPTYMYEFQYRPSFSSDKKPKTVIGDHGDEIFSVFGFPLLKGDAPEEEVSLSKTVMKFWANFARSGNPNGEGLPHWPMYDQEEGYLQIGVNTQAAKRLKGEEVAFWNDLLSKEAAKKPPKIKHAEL
Summary of the method: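 Porcine liver esterase with substrate at 10 µM in 89 mM potassium phosphate pH 7.4, 37 °C. Reaction started by adding compound. Aliquots taken at 0, 15, 30 and 60 min and quenched with acetonitrile. After centrifugation at 4 °C, percent remaining quantified by LC/MS/MS.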

Rattus norvegicus [5] = experiment: AUC in Sprague-Dawley rat assessed as plasma BMS-582949 level at 10 mg/kg, po dose equivalent to BMS-582949 after 24 hrs by LC/MS/MS method; format: ADME, organism-based; design: time < 24 hr, dose 10 mg/kg, route oral; settings: in vivo
[6] = target: T2, Alkaline phosphatase, placental type (Homo sapiens, UniProt P05187); experiment: Stability assessed as human placental ALP-mediated drug degradation by measuring compound remaining level in pH 7.5 tris buffer at 10 uM incubated for 1 hr in presence of HALT phosphatase inhibitor cocktail by LC/MS/MS method; format: ADME; settings: pH 7.5, with HALT phosphatase inhibitor cocktail
T2 sequence (P05187 whole entry): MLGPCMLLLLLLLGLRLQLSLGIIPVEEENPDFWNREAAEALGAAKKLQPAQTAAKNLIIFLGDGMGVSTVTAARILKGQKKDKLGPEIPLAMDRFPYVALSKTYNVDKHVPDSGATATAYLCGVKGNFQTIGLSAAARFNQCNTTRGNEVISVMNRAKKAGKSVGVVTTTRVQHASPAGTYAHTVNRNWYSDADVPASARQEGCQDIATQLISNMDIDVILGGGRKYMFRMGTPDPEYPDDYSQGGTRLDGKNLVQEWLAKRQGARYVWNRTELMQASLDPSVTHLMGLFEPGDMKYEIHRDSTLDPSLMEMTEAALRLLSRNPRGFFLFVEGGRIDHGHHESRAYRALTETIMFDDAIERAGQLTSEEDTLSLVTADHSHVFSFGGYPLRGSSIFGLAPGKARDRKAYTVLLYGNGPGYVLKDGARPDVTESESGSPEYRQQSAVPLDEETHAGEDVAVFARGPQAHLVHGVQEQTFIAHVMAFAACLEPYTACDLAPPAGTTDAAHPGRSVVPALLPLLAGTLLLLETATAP
Summary of the method: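 Human placental ALP (1 unit/mL) with HALT phosphatase inhibitor cocktail at 100x dilution, added before the test compound (10 µM). Buffer 89 mM tris pH 7.5, 37 °C, triplicate. Sampled at 0, 15, 30 and 60 min, quenched with EDTA and acetonitrile, centrifuged, and percent remaining determined by LC/MS/MS.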

[7] = target: T2, Alkaline phosphatase, placental type; experiment: Stability assessed as human placental ALP-mediated drug degradation by measuring compound remaining level in pH 7.5 tris buffer at 10 uM incubated for 0.5 hrs by LC/MS/MS method; format: ADME; settings: read-out: Stability
Summary of the method: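 Human placental alkaline phosphatase (1 unit/mL) incubated with compound at 10 µM in 89 mM tris buffer, pH 7.5, 37 °C; reactions in triplicate started by compound addition, sampled at 0, 15, 30, 60 min. For inhibition, HALT phosphatase inhibitor cocktail (100x dilution) added before compound. Samples quenched into EDTA, acetonitrile added, centrifuged, remaining compound measured by LC/MS/MS.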

- Drug uptake (Caco-2): Active
- F (Cynomolgus monkey): 69%
- Cmax (Rattus norvegicus [1]): 122 µM
- F (Rattus norvegicus [2]): 115%
- F (Rattus norvegicus [4]): 41%
- remaining at 0.25 h, 10 µM (Liver carboxylesterase): 100%
- AUC (Rattus norvegicus [5]): 78 µM·h
- remaining at 1 h, 10 µM [6]: 64.5%
- remaining at 0.5 h, 10 µM [7]: 11.1%
SMILES: CCCN(C(=O)OCOC(=O)Cc1ccc(OP(=O)(O)O)cc1)C(=O)c1cn2ncnc(Nc3cc(C(=O)NC4CC4)ccc3C)c2c1C
- ED50 (Rattus norvegicus [3]): 0.89 mg
- inhibition (Rattus norvegicus [3]): Dose-dependent effect
